PMC3729352 (Pharmacological research : the official journal of the …, 2011)

Experiments:
[1] = biological target: T1, mouse Abcg2 (Mus musculus, UniProt Q7TMS5); experiment: Transepithelial transport across MDCKII monolayers over-expressing mouse Abcg2; format: in vitro ADME
T1 sequence (Q7TMS5 1-657): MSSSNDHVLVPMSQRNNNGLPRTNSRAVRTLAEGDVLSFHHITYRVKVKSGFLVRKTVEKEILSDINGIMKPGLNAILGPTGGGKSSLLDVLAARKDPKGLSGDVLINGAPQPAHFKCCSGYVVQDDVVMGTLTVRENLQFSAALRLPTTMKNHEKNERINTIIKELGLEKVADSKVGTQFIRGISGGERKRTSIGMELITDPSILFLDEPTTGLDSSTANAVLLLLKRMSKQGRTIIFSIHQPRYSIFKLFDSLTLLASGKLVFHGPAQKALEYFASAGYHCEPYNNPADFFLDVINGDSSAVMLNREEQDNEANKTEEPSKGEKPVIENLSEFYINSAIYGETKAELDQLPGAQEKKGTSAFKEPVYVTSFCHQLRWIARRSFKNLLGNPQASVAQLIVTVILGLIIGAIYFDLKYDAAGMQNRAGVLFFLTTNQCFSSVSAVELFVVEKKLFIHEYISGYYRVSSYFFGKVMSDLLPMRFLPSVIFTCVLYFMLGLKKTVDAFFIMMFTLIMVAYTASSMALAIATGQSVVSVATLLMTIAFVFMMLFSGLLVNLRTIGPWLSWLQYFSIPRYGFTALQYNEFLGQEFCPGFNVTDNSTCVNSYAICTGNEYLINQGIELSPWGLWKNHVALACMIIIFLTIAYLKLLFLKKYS

[2] = biological target: T2, ABCG2 (Mus musculus, UniProt Q7TMS5); format: in vivo; settings: Ko143 0, 1, 3 and 10 mg-kg^−1 i.p., 20 min prior to URB937 25 mg-kg^−1 s.c., ex vivo 1 h after URB937
T2 sequence (Q7TMS5 1-657): T1 sequence (Q7TMS5 1-657)

[3] = biological target: T3, FAAH (Mus musculus, UniProt O08914); experiment: Ex vivo FAAH activity in tissues of wild-type and Abcg2-/- mice after URB937; settings: URB937 25 mg-kg^−1 s.c., 1 h
T3 sequence (O08914 1-579): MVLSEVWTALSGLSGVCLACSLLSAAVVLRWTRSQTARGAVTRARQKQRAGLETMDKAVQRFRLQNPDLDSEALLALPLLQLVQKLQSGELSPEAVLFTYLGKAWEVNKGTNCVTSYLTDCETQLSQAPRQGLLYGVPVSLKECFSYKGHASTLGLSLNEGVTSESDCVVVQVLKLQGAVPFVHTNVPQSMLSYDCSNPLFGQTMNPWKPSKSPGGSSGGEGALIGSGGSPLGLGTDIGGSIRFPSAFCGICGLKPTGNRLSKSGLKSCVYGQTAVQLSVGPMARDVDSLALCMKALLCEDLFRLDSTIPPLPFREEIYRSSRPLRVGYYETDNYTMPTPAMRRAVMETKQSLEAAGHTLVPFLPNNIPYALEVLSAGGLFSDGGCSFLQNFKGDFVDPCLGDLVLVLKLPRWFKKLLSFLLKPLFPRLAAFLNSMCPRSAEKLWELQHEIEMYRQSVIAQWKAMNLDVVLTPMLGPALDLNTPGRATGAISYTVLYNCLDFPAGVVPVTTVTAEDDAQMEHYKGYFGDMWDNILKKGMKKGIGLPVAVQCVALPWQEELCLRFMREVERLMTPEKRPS
Outline: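 Male Abcg2−/− mice (n = 4) and wild-type FVB littermates (n = 5), 9–13 weeks, given test compound at 25 mg-kg−1 s.c. in saline/PEG400/Tween-80 (18:1:1). Killed 1 h later; tissues homogenized in 50 mM Tris-HCl pH 7.5 with 0.32 M sucrose. FAAH assay: 37°C, 30 min, 0.05% BSA, 50 µg protein (100 µg liver), 10 µM anandamide plus [3H]-anandamide. Read-out: aqueous-phase scintillation counting; mean ± SEM.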

[4] = Transepithelial transport across MDCKII parental monolayers; format: in vitro ADME, canine; settings: dog, MDCK
[5] = biological target: T4, human ABCG2 (Homo sapiens, UniProt Q9UNQ0)
T4 sequence (Q9UNQ0 1-655): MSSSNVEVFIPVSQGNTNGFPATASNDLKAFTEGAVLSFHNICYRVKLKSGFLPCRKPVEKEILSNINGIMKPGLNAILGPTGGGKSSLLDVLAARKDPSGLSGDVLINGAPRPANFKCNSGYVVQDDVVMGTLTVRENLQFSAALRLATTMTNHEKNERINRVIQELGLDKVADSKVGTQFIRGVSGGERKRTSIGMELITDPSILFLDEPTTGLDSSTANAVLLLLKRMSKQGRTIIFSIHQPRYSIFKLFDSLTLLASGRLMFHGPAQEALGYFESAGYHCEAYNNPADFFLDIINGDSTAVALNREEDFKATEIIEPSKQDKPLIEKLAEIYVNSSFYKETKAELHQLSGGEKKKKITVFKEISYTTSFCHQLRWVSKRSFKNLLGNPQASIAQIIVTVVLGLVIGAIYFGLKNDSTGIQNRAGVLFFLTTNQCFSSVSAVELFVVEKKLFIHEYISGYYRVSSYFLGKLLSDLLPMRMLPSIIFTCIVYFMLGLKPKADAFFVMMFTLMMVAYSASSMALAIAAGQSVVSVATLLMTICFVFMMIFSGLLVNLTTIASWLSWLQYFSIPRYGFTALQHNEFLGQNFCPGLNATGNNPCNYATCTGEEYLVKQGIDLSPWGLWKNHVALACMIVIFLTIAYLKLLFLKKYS

[6] = biological target: T3, FAAH; settings: cited from earlier work
[7] = Plasma and tissue levels of URB937 in wild-type and Abcg2-/- mice; format: in vivo, mouse; settings: 25 mg-kg^−1 s.c., mean ± SEM; for Level of URB937 in brain / Level of URB937 in kidney / Level of URB937 in liver / Level of URB937 in spinal cord: 1 h; for concentration at 1 h: mouse, plasma, sc, 25 mg-kg^−1, Level of URB937 in plasma
Outline: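 Dosing: test compound 25 mg-kg−1 s.c. in saline/PEG400/Tween-80 (18:1:1) to Abcg2−/− (n = 4) and wild-type littermates (n = 5); killed at 1 h. Plasma obtained by cardiac puncture and spun 2000 × g. Tissue homogenates and plasma extracted with methanol/chloroform (1:2) containing internal standard. Analysis by ESI-LC/MS on a C18 column with a methanol/water gradient (0.25% acetic acid, 5 mM ammonium acetate) at m/z 377; mean ± SEM.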

For `COc1ccc2c3c([nH]c2c1)[C@H](CC(C)C)N1C(=O)[C@H](CCC(=O)OC(C)(C)C)NC(=O)[C@@H]1C3` [Ko143, reference compound], which “inhibition of Abcg2-mediated transport of URB937” value ([1]; Ko143 1 µM, URB937 5 µM, MDCKII-Abcg2) is on record?
Its value is “completely inhibited”.

And the “brain FAAH activity” value [2]?
Its value is “dose-dependent decrease”.

What does the source list for `NC(=O)c1cccc(-c2cc(OC(=O)NC3CCCCC3)ccc2O)c1` [URB937, cyclohexylcarbamic acid 3'-carbamoyl-6-hydroxybiphenyl-3-yl ester]?
efflux ratio at 4 h, 5 µM ([1]; mouse): 13.6; increase of relative transport ratio by over-expression vs parental cells ([1]; mouse Abcg2 over-expression): ~10 folds; reduction in FAAH activity in brain and spinal cord ([3]; Abcg2^−/− mice compared to wild-type): 80%; FAAH activity in liver and kidney tissue ([3]; wild-type and Abcg2^−/− mice): nearly abolished; inhibition of FAAH activity in CNS ([3]; wild-type mice): almost no inhibition; efflux ratio at 4 h, 5 µM [4]: 1.5; increase of relative transport ratio by over-expression vs parental cells [5]: ~10 folds; potency at inhibiting FAAH activity in mouse liver relative to mouse brain ([6]; mouse liver vs mouse brain): 400 times; half-maximal effective dose (ID50), liver FAAH activity ([6]; systemic administration in mice, liver): 0.1 mg/kg; FAAH activity in forebrain, hypothalamus and spinal cord ([6]; systemic administration in mice): fails to alter; Level of URB937 in brain ([7]; Abcg2^−/− mice): 1.15 ± 0.04 pmol/mg; Level of URB937 in kidney ([7]; Abcg2^−/− mice): 34.97 ± 0.35 pmol/mg; Level of URB937 in liver ([7]; Abcg2^−/− mice): 7.75 ± 2.3 pmol/mg; Level of URB937 in spinal cord ([7]; Abcg2^−/− mice): 0.80 ± 0.10 pmol/mg; concentration at 1 h ([7]; Abcg2^−/− mice): 6.95 ± 0.9 µM; concentration at 1 h ([7]; wild-type mice): 8.34 ± 1.7 µM; Level of URB937 in brain ([7]; wild-type mice): 0.46 ± 0.12 pmol/mg; Level of URB937 in kidney ([7]; wild-type mice): 33.88 ± 3.3 pmol/mg; Level of URB937 in liver ([7]; wild-type mice): 7.51 ± 3.1 pmol/mg; Level of URB937 in spinal cord ([7]; wild-type mice): 0.29 ± 0.04 pmol/mg
